Source: ChEMBL document CHEMBL1275561, “In vitro activities of doripenem, a new broad-spectrum carbapenem, against recently collected clinical anaerobic isolates, with emphasis on the Bacteroides fragilis group” (2008)
Converted amounts (≈) assume the structure as drawn.

How the values were obtained:
Format in all cases: functional
Bacteroides eggerthii [1] = assay: Antimicrobial activity against Bacteroides eggerthii by agar dilution method
Summary of the method: (§1)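 CLSI agar dilution on enriched brucella agar (5% lysed defibrinated sheep blood, 1 μg/ml vitamin K1), with drug plates made on the test day. Log-phase cells were adjusted to 0.5 McFarland, and about 10^5 CFU/spot was delivered by Steers replicator. Plates were incubated anaerobically at 37°C for 48 h. MIC was the lowest concentration giving a marked growth change versus the control plate. Controls were B. fragilis ATCC 25285 and B. thetaiotaomicron ATCC 29741.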

Bacteroides caccae [2] = assay: Antimicrobial activity against Bacteroides caccae by agar dilution method; summary of the method: as §1
Parvimonas micra = assay: Antimicrobial activity against Micromonas micros by agar dilution method
Summary of the method: (§2)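 Gram-positive anaerobes were tested by CLSI agar dilution on brucella agar enriched with 5% lysed defibrinated sheep blood and 1 μg/ml vitamin K1. Inoculum was log-phase growth at 0.5 McFarland, about 10^5 CFU/spot by replicator. Incubation was anaerobic, 37°C, 48 h. MIC was the lowest concentration with a marked growth change versus the drug-free plate. Eubacterium lentum ATCC 43055 was the control, and tests were repeated if it fell outside the CLSI range.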

[3] = test system: Parabacteroides distasonis; assay: Antimicrobial activity against Bacteroides distasonis assessed as resistant isolates by agar dilution method
Summary of the method: (§3)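 CLSI agar dilution on enriched brucella agar (5% lysed defibrinated sheep blood, 1 μg/ml vitamin K1), plates made on test day. Log-phase inocula adjusted to 0.5 McFarland; about 10^5 CFU/spot by Steers replicator. Incubated anaerobically at 37°C for 48 h. MIC was the lowest concentration giving a marked change in growth versus the drug-free control plate. Resistance rates used CLSI anaerobe breakpoints. Controls were B. fragilis ATCC 25285 and B. thetaiotaomicron ATCC 29741.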

Bacteroides uniformis [4] = assay: Antimicrobial activity against Bacteroides uniformis by agar dilution method; summary of the method: as §1
Bacteroides nordii [5] = assay: Antimicrobial activity against Bacteroides nordii assessed as resistant isolates by agar dilution method; summary of the method: as §3
Finegoldia magna [6] = assay: Antimicrobial activity against Finegoldia magna assessed as resistant isolates by agar dilution method
Summary of the method: (§4)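 Agar dilution following CLSI on brucella agar with 5% lysed defibrinated sheep blood and 1 μg/ml vitamin K1, plates made on test day. Log-phase cells at 0.5 McFarland, about 10^5 CFU/spot by Steers replicator, 48 h anaerobic at 37°C. MIC read as the lowest concentration causing a marked growth change versus control. Resistance counted by CLSI anaerobe breakpoints. Eubacterium lentum ATCC 43055 served as control.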

[7] = test system: Parabacteroides distasonis; assay: Antimicrobial activity against Bacteroides distasonis by agar dilution method; summary of the method: as §1
Phocaeicola vulgatus [8] = assay: Antimicrobial activity against Bacteroides vulgatus by agar dilution method; summary of the method: as §1
[9] = test system: Clostridium paraputrificum; assay: Antimicrobial activity against Clostridium paraputrificum by agar dilution method
[Clostridium] innocuum [10] = Antimicrobial activity against Clostridium innocuum by agar dilution method
Anaerococcus prevotii = assay: Antimicrobial activity against Anaerococcus prevotii by agar dilution method; summary of the method: as §2
Clostridium perfringens = assay: Antimicrobial activity against Clostridium perfringens by agar dilution method
Bacteroides caccae [11] = assay: Antimicrobial activity against Bacteroides caccae assessed as resistant isolates by agar dilution method; summary of the method: as §3
Cutibacterium acnes [12] = assay: Antimicrobial activity against Propionibacterium acnes assessed as resistant isolates by agar dilution method; summary of the method: as §4
Bacteroides fragilis [13] = assay: Antimicrobial activity against Bacteroides fragilis assessed as resistant isolates by agar dilution method; summary of the method: as §3
Cutibacterium acnes [14] = assay: Antimicrobial activity against Propionibacterium acnes by agar dilution method
Summary of the method: (§5)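 Log-phase isolates were adjusted to 0.5 McFarland, and about 10^5 CFU/spot was delivered by Steers replicator. Plates were incubated anaerobically at 37°C for 48 h. MIC was the lowest concentration giving a marked growth change versus the control plate. Eubacterium lentum ATCC 43055 was the QC strain, with repeats when out of range.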

[15] = test system: Peptoniphilus asaccharolyticus; assay: Antimicrobial activity against Peptoniphilus asaccharolyticus by agar dilution method; summary of the method: as §2
Propionibacterium [16] = assay: Antimicrobial activity against Propionibacterium sp. by agar dilution method; summary of the method: as §5
Parabacteroides merdae [17] = assay: Antimicrobial activity against Bacteroides merdae assessed as resistant isolates by agar dilution method; summary of the method: as §3
[18] = test system: Peptoniphilus asaccharolyticus; assay: Antimicrobial activity against Peptoniphilus asaccharolyticus assessed as resistant isolates by agar dilution method; details: pooled result: one value given for 4 cell lines, strains, targets or settings; summary of the method: as §4
Finegoldia magna [19] = assay: Antimicrobial activity against Finegoldia magna by agar dilution method; summary of the method: as §2
Phocaeicola vulgatus [20] = assay: Antimicrobial activity against Bacteroides vulgatus assessed as resistant isolates by agar dilution method; summary of the method: as §3
Bacteroides eggerthii [21] = assay: Antimicrobial activity against Bacteroides eggerthii assessed as resistant isolates by agar dilution method; summary of the method: as §3
Peptostreptococcus sp. = assay: Antimicrobial activity against Peptostreptococcus sp. by agar dilution method; summary of the method: as §5
[Clostridium] innocuum [22] = Antimicrobial activity against Clostridium innocuum assessed as resistant isolates by agar dilution method; details: pooled result: one value given for 4 cell lines, strains, targets or settings
Parabacteroides merdae [23] = assay: Antimicrobial activity against Bacteroides merdae by agar dilution method; summary of the method: as §1
[24] = test system: Bacteroides thetaiotaomicron; assay: Antimicrobial activity against Bacteroides thetaiotaomicron by agar dilution method; summary of the method: as §1
[25] = test system: Bacteroides thetaiotaomicron; assay: Antimicrobial activity against Bacteroides thetaiotaomicron assessed as resistant isolates by agar dilution method; summary of the method: as §3
Bacteroides nordii [26] = assay: Antimicrobial activity against Bacteroides nordii by agar dilution method; summary of the method: as §1
Propionibacterium [27] = assay: Antimicrobial activity against Propionibacterium sp. assessed as resistant isolates by agar dilution method; summary of the method: as §4
Bacteroides uniformis [28] = assay: Antimicrobial activity against Bacteroides uniformis assessed as resistant isolates by agar dilution method; summary of the method: as §3
Bacteroides ovatus [29] = assay: Antimicrobial activity against Bacteroides ovatus assessed as resistant isolates by agar dilution method; summary of the method: as §3
Bacteroides ovatus [30] = assay: Antimicrobial activity against Bacteroides ovatus by agar dilution method; summary of the method: as §1
Clostridium subterminale = assay: Antimicrobial activity against Clostridium subterminale by agar dilution method
Clostridium tertium = assay: Antimicrobial activity against Clostridium tertium by agar dilution method
Clostridioides difficile = assay: Antimicrobial activity against Clostridium difficile by agar dilution method
Bacteroides fragilis [31] = assay: Antimicrobial activity against Bacteroides fragilis by agar dilution method; summary of the method: as §1

**Q.** Which results are given for `C[C@@H](O)[C@H]1C(=O)N2C(C(=O)O)=C(S[C@@H]3CN[C@H](C(=O)Nc4cccc(C(=O)O)c4)C3)[C@H](C)[C@H]12`?
**A.** MIC50 (Bacteroides eggerthii [1]): 1 µg/mL (≈ 2.1 µM); MIC90 (Bacteroides eggerthii [1]): 2 µg/mL (≈ 4.21 µM); MIC50 (Bacteroides caccae [2]): 0.5 µg/mL (≈ 1.05 µM); MIC90 (Bacteroides caccae [2]): 2 µg/mL (≈ 4.21 µM); MIC50 (Parvimonas micra): 0.125 µg/mL (≈ 0.263 µM); MIC90 (Parvimonas micra): 0.5 µg/mL (≈ 1.05 µM); Activity [3]: 0%; MIC50 (Bacteroides uniformis [4]): 0.5 µg/mL (≈ 1.05 µM); MIC90 (Bacteroides uniformis [4]): 2 µg/mL (≈ 4.21 µM); Activity (Bacteroides nordii [5]): 0%; Activity (Finegoldia magna [6]): 0%; MIC50 [7]: 1 µg/mL (≈ 2.1 µM); MIC90 [7]: 4 µg/mL (≈ 8.41 µM); MIC50 (Phocaeicola vulgatus [8]): 0.5 µg/mL (≈ 1.05 µM); MIC90 (Phocaeicola vulgatus [8]): 2 µg/mL (≈ 4.21 µM); MIC50 [9]: 4 µg/mL (≈ 8.41 µM); MIC90 [9]: 8 µg/mL (≈ 16.8 µM); MIC50 ([Clostridium] innocuum [10]): 4 µg/mL (≈ 8.41 µM); MIC90 ([Clostridium] innocuum [10]): 8 µg/mL (≈ 16.8 µM); MIC50 (Anaerococcus prevotii): 0.125 µg/mL (≈ 0.263 µM); MIC90 (Anaerococcus prevotii): 0.5 µg/mL (≈ 1.05 µM); MIC (Clostridium perfringens): 0.06 µg/mL (≈ 0.126 µM); MIC50 (Clostridium perfringens): 0.06 µg/mL (≈ 0.126 µM); MIC90 (Clostridium perfringens): 0.25 µg/mL (≈ 0.526 µM); Activity (Bacteroides caccae [11]): 0%; Activity (Cutibacterium acnes [12]): 0%; Activity (Bacteroides fragilis [13]): 2%; MIC (Cutibacterium acnes [14]): 0.06 µg/mL (≈ 0.126 µM); MIC50 (Cutibacterium acnes [14]): 0.06 µg/mL (≈ 0.126 µM); MIC90 (Cutibacterium acnes [14]): 0.06 µg/mL (≈ 0.126 µM); MIC50 [15]: 0.125 µg/mL (≈ 0.263 µM); MIC90 [15]: 0.5 µg/mL (≈ 1.05 µM); MIC (Propionibacterium [16]): 0.06 µg/mL (≈ 0.126 µM); MIC50 (Propionibacterium [16]): 0.06 µg/mL (≈ 0.126 µM); MIC90 (Propionibacterium [16]): 0.25 µg/mL (≈ 0.526 µM); Activity (Parabacteroides merdae [17]): 0%; Activity [18]: 0%; MIC50 (Finegoldia magna [19]): 0.125 µg/mL (≈ 0.263 µM); MIC90 (Finegoldia magna [19]): 0.125 µg/mL (≈ 0.263 µM); Activity (Phocaeicola vulgatus [20]): 0%; Activity (Bacteroides eggerthii [21]): 0%; MIC50 (Peptostreptococcus sp.): 0.125 µg/mL (≈ 0.263 µM); MIC90 (Peptostreptococcus sp.): 0.5 µg/mL (≈ 1.05 µM); Activity ([Clostridium] innocuum [22]): 0%; MIC50 (Parabacteroides merdae [23]): 1 µg/mL (≈ 2.1 µM); MIC90 (Parabacteroides merdae [23]): 2 µg/mL (≈ 4.21 µM); MIC50 [24]: 2 µg/mL (≈ 4.21 µM); MIC90 [24]: 4 µg/mL (≈ 8.41 µM); Activity [25]: 0%; MIC50 (Bacteroides nordii [26]): 1 µg/mL (≈ 2.1 µM); MIC90 (Bacteroides nordii [26]): 2 µg/mL (≈ 4.21 µM); Activity (Propionibacterium [27]): 0%; Activity (Bacteroides uniformis [28]): 0%; Activity (Bacteroides ovatus [29]): 2.9%; MIC50 (Bacteroides ovatus [30]): 1 µg/mL (≈ 2.1 µM); MIC90 (Bacteroides ovatus [30]): 4 µg/mL (≈ 8.41 µM); MIC50 (Clostridium subterminale): 4 µg/mL (≈ 8.41 µM); MIC90 (Clostridium subterminale): 8 µg/mL (≈ 16.8 µM); MIC50 (Clostridium tertium): 4 µg/mL (≈ 8.41 µM); MIC90 (Clostridium tertium): 8 µg/mL (≈ 16.8 µM); MIC (Clostridioides difficile): 2 µg/mL (≈ 4.21 µM); MIC50 (Bacteroides fragilis [31]): 0.5 µg/mL (≈ 1.05 µM); MIC90 (Bacteroides fragilis [31]): 2 µg/mL (≈ 4.21 µM)
